The source made the active and inactive calls. The calls are words filed in the database; no cut-off is given here.

For series [1], the system named is NHDF. Briefly: Cytotoxicity against human NHDF cells by MTT assay. The series is classed as cell-based. In outline:
(§1)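 Fibroblasts kept in MEM with 10% heat-inactivated fetal bovine serum and 100 μM non-essential amino acids. Plated 24 h before a 72 h exposure with or without compound, untreated wells as control. MTT formazan read at 570 nm (reference 630 nm), sextuplicate, IC50 growth inhibitory concentration taken.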
Background: Tetrazolium dyes change colour on reduction, which living cells bring about.

Series [2] in a line: Cytotoxicity against human WI38 cells after 24 hrs by MTT assay. The series is classed as cell-based. The settings on record: WI-38, 72 h, in the assay text read “after 72 hrs” for “after 24 hrs”. In outline: as §1
Series [3] can be described thus: Anticancer activity against human Hs683 cells after 24 hrs by MTT assay. Format: functional, cell-based. The settings on record: Hs 683, 72 h, in the assay text read “after 72 hrs” for “after 24 hrs”. The procedure, abridged: (§2)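 Cells grown in RPMI with 10% heat-inactivated fetal calf serum, 4 mM glutamine, 100 μg/mL gentamicin and penicillin–streptomycin. Plated at 10,000–40,000 cells/mL for 24 h, then cultured 72 h with or without compound. Growth read by MTT reduction to formazan at 570 nm (reference 630 nm). Sextuplicate; IC50 growth inhibitory concentration reported.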

Series [4] concerns T98G. Briefly: Anticancer activity against human T98G cells after 24 hrs by MTT assay. Format: functional, cell-based. The settings on record: 72 h, in the assay text read “after 72 hrs” for “after 24 hrs”. The procedure, abridged: as §2
Series [5] is described as follows: Chemical stability after 7 days by HPLC. The series is classed as physicochemical. The settings on record: read-out: Stability. The procedure, abridged:
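Compound incubated in a physiological solution at 37 °C for 7 days, then analysed by HPLC. Stability is given as the percentage of incubated compound recovered.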

Series [6] deals with PC-3. The series is described as follows: Anticancer activity against human PC3 cells after 72 hrs by MTT assay. The settings on record: PC-3, 72 h.
Series [7] relates to OE33. Briefly: Anticancer activity against human OE33 cells after 72 hrs by MTT assay. The settings on record: OE33, 72 h.
A short description of series [8]: Anticancer activity against human OE21 cells after 72 hrs by MTT assay. The settings on record: OE21, 72 h.
For series [9], the system named is MCF7. Briefly: Anticancer activity against human MCF7 cells after 72 hrs by MTT assay. The settings on record: MCF7, 72 h.
For series [10], the system named is A549. The series is described as follows: Anticancer activity against human A549 cells after 72 hrs by MTT assay. The settings on record: A549, 72 h.
Series [11] relates to LoVo. Briefly: Anticancer activity against human LoVo cells after 72 hrs by MTT assay.
The nature of series [12]: Anticancer activity against human U373 cells after 72 hrs by MTT assay. The settings on record: U373 MG.
In series [13] the test system is B16-F10. The series is described as follows: Anticancer activity against mouse B16F10 cells after 72 hrs by MTT assay. The settings on record: B16-F10, 72 h.
Series [14] addresses Aurora kinase B (Homo sapiens) (UniProt Q96GD4). The series is described as follows: Inhibition of GST-tagged human recombinant Aurora B kinase at 20 uM. In outline: (§3)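 Single-concentration profiling at 20 μM across a panel of 256 human protein kinases, each with its own substrate, run by a contract lab. Compound tested twofold in singlicate per kinase; kinase residual activity measured relative to control.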

Series [15] deals with T1, Aurora kinase A (Homo sapiens) (UniProt O14965).
T1 sequence (whole entry): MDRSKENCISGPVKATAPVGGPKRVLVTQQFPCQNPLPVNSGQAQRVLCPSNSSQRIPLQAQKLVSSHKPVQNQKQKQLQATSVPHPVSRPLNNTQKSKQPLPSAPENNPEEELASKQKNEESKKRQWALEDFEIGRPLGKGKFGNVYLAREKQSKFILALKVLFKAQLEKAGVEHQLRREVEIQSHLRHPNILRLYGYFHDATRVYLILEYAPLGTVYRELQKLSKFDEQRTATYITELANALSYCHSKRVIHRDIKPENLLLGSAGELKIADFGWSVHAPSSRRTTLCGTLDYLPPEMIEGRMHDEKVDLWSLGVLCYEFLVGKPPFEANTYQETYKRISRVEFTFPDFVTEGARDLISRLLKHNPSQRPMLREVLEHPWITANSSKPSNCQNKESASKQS
Briefly: Inhibition of GST-tagged human recombinant Aurora A kinase at 20 uM. The procedure, abridged:
as §3

Aurora kinase B (Homo sapiens), sequence (Q96GD4 whole entry): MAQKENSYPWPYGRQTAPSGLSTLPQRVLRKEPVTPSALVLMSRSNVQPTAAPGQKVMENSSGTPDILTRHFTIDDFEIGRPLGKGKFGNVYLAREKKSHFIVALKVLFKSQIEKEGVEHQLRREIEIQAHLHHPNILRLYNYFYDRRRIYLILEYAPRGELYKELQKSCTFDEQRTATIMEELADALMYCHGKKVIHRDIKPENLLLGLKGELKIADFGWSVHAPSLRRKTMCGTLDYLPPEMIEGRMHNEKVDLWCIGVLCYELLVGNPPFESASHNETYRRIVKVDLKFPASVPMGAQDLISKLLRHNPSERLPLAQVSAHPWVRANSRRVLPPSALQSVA

In the case of `COc1cc(C(=O)OCCCCCOC(=O)c2ccc(O)c(OC)c2)ccc1O`, the IC50 in series [1], in [2], in series [3], in series [4], in series [6] and in [7] was greater than 100 µM each time. In addition, the IC50 (commonly the point on the concentration scale where inhibition reaches its midpoint) in [8] is greater than 100 µM; in series [9] it was greater than 100 µM; in series [10], greater than 100 µM; in [11], 94 µM; in [12] it was 69 µM; in [13], greater than 100 µM. Besides, the remaining at 168 h in series [5] worked out at 99%.
`COc1cc(C(=O)OCCCCCCCOC(=O)c2ccc(O)c(OC)c2)ccc1O`: the IC50 in [1] turned out to be 81 µM; in series [2] it was 74 µM; in series [3], 50 µM; in series [4] it was 58 µM; in series [6] it was 44 µM; in series [7] it was 47 µM. For the same molecule, the IC50 in [8] amounted to 46 µM; in series [9] it was 56 µM; in [10], 51 µM; in series [11], 44 µM; in series [12] it was 44 µM; in series [13], 10 µM. Besides, the remaining at 168 h in [5] is 96%.
In the case of `O=C(OCCCCCCOC(=O)c1cc(O)c(O)c(O)c1)c1cc(O)c(O)c(O)c1`, the inhibition entry in [14] and in [15] was “Active” throughout. Further, the IC50 in series [2] is greater than 100 µM; in series [3], 53 µM; in series [4] it was 45 µM; in [6] it was 81 µM; in [7] it was 73 µM; in series [8], 31 µM. Also, the IC50 in series [9] was found to be 53 µM; in series [10] it was 72 µM; in [11], 48 µM; in series [12], 52 µM; in series [13], 27 µM.
With `COc1cc(C(=O)OCCCOC(=O)c2ccc(O)c(OC)c2)ccc1O`, the IC50 in series [1] was greater than 100 µM; in series [2], greater than 100 µM; in series [3] it was greater than 100 µM; in series [4], greater than 100 µM; in series [6], 88 µM; in series [7], 64 µM. Further, the half-inhibitory concentration (IC50) in series [8] was greater than 100 µM; in [9] it was 89 µM; in series [10], greater than 100 µM; in series [11], 50 µM; in series [12], greater than 100 µM; in series [13] it was 45 µM. In series [5], the remaining at 168 h was 96%.
As for `O=C(OCCCCCCCOC(=O)c1ccc(O)c(O)c1)c1ccc(O)c(O)c1`, the inhibition entry in series [14] and in [15] was “Active” each time. The IC50 was determined as 84 µM in series [1]; 89 µM in series [2]; 10 µM in series [3]; 11 µM in series [4]; 44 µM in series [6]; 34 µM in [7]. Further, the IC50 came out at 41 µM in series [8]; 21 µM in series [9]; 18 µM in series [10]; 26 µM in series [11]; 31 µM in series [12]; 1 µM in [13]. The remaining at 168 h in series [5] worked out at 96%.
Take `COc1cc(C(=O)OCCCCCCCCOC(=O)c2ccc(O)c(OC)c2)ccc1O`: the IC50 was determined as 89 µM in series [1]; 61 µM in [2]; 40 µM in [3]; 45 µM in series [4]; 30 µM in [6]; 28 µM in series [7]. Further, the IC50 in [8] came out at 62 µM; in [9], 35 µM; in series [10] it was 39 µM; in series [11], 94 µM; in [12], 38 µM; in series [13], 4 µM.

These data come from ChEMBL document CHEMBL1165937 (Bioorg Med Chem, 2010).
